Assay results from ChEMBL document CHEMBL4118190, “An SAR study of hydroxy-trifluoromethylpyrazolines as inhibitors of Orai1-mediated store operated Ca2+ entry in MDA-MB-231 breast cancer cells using a convenient Fluorescence Imaging Plate Reader assay” (Bioorg Med Chem, 2018).
≈ marks a conversion by molar mass, not a printed value. One block for each molecule: values may come before it. Calls of active or inactive are those of the source. The rule behind the calls is not given here.

Key:
[1] = target: T1, Calcium release-activated calcium channel protein 1 (Homo sapiens, UniProt Q96D31); test: Inhibition of […] Orai1-medited store operated calcium entry in human MDA-MB-231 cells at 10 uM pretreated for 15 mins followed by BAPTA addition by PBX dye based FLIPR assay relative to control; assay type: cell-based
How it was run: (§1)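 MDA-MB-231 cells seeded 2×10^3/well and used 3 days later. Loaded 1 h at 37 °C with 2 µM PBX calcium dye, 5% signal enhancer and 500 µM probenecid in PSS, pH 7.3. Compound pretreated 15 min at room temperature. Then 500 µM BAPTA, 10 µM CPA, and 0.5 mM CaCl2 700 s after CPA. Read-out: peak 2 height as % inhibition vs DMSO. 95% CI, n = 4.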
Target sequence in this assay (Q96D31 whole entry, looked up): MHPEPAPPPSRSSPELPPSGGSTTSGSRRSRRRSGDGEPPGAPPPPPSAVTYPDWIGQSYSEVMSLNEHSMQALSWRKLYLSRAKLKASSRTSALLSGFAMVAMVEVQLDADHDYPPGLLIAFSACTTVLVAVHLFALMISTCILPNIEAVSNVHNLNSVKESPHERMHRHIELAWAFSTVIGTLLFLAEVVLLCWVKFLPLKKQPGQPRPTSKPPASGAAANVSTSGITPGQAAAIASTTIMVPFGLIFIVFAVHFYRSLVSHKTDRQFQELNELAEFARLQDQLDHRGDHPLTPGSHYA

[2] = target: Transient receptor potential cation channel subfamily V member 1 (Rattus norvegicus) (UniProt O35433); test: Inhibition of rat TRPV1 expressed in HEK293 cells assessed as reduction in capsaicin-induced calcium flux up to 100 uM pretreated for 300 secs followed by capsaicin addition by calcium 4-dye based FLIPR assay; assay type: cell-based
How it was run: (§2)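 HEK293 cells transfected with rat TRPV1 or rat TRPM8 plasmid using Lipofectamine 2000, plated at 10,000/well and assayed 48 h after transfection. Calcium 4 dye loaded 30 min at 37 °C in PSS with 1.8 mM CaCl2. Compound added 300 s before agonist: capsaicin 100 nM for TRPV1, menthol 100 µM for TRPM8. Fluorescence read on FLIPR.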

[3] = Lipophilicity, log P of the compound; assay type: physicochemical; conditions: octanol/water
[4] = target: T1, Calcium release-activated calcium channel protein 1; test: Inhibition of […] Orai1-medited store operated calcium entry in human MDA-MB-231 cells at 100 uM pretreated for 15 mins followed by BAPTA addition by PBX dye based FLIPR assay relative to control; assay type: cell-based; how it was run: as §1
Target sequence in this assay (Q96D31 whole entry, looked up): as above

[5] = target: hERG (KCNH2) (Homo sapiens, UniProt Q12809); test: Inhibition of human ERG at 10 uM relative to control
[6] = Stability of the compound in M1/M0 H2O; assay type: ADME
[7] = Solubility of the compound in alpha minimum essential medium; assay type: physicochemical
[8] = target: Transient receptor potential cation channel subfamily M member 8 (Rattus norvegicus) (UniProt Q8R455); test: Inhibition of rat TRPM8 expressed in HEK293 cells assessed as reduction in menthol-induced calcium flux up to 100 uM pretreated for 300 secs followed by menthol addition by calcium 4-dye based FLIPR assay; assay type: cell-based; how it was run: as §2
[9] = target: Voltage-dependent N-type calcium channel subunit alpha-1B (Homo sapiens) (UniProt Q00975); test: Inhibition of Cav2.2 in human SH-SY5Y cells assessed as reduction in KCl/CaCl2-induced calcium flux up to 100 uM pretreated for 300 secs followed by KCl/CaCl2 addition measured in presence of nifedipine by calcium 4-dye based FLIPR assay; assay type: cell-based
How it was run: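 SH-SY5Y cells plated at 50,000/well and used 48 h later. Loaded 30 min at 37 °C/5% CO2 with Calcium 4 dye in PSS containing 1.8 mM CaCl2. Nifedipine 10 µM present. Compound added 300 s before stimulation with KCl (90 mM)/CaCl2 (5 mM). Calcium flux read on FLIPR.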

[10] = target: Voltage-dependent L-type calcium channel subunit alpha-1C (Homo sapiens, UniProt Q13936); test: Inhibition of Cav1.2 (unknown origin) up to 100 uM
[11] = tested on: MDA-MB-231; test: Inhibition of endoplasmic reticulum calcium channel in human MDA-MB-231 cells assessed as reduction in endoplasmic reticulum intracellular calcium release at 100 uM pretreated for 15 mins followed by SERCA inhibitor CPA addition measured after 700 secs by PBX dye based FLIPR assay relative to control; assay type: cell-based
How it was run: (§3)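 Same MDA-MB-231 PBX-dye FLIPR protocol: 15 min compound pretreatment at room temperature, then BAPTA (500 µM) and CPA (10 µM) to deplete ER stores. Peak 1 height after CPA addition (ER Ca2+ release) expressed as % inhibition relative to the DMSO control. Excitation 470–495 nm, emission 515–575 nm.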

[12] = target: Voltage-dependent L-type calcium channel subunit alpha-1D (Homo sapiens) (UniProt Q01668); test: Inhibition of Cav1.3 (unknown origin) up to 100 uM
[13] = Half life in human liver microsomes; assay type: ADME, microsome
[14] = Half life in mouse liver microsomes; assay type: ADME, microsome
[15] = Inhibition of CRAC in rat RBL2H3 cells assessed blockade of IP3-induced calcium flux pretreated for 30 to 60 mins followed by IP3 addition by Qpatch analysis; assay type: cell-based; conditions: RBL-2H3
[16] = target: T1, Calcium release-activated calcium channel protein 1; test: Inhibition of […] Orai1-medited store operated calcium entry in human MDA-MB-231 cells pretreated for 15 mins followed by BAPTA addition by PBX dye based FLIPR assay; assay type: cell-based; how it was run: as §1
Target sequence in this assay (Q96D31 whole entry): as the sequence (Q96D31 whole entry, looked up) above

[17] = Inhibition of endoplasmic reticulum calcium channel in human MDA-MB-231 cells assessed as reduction in endoplasmic reticulum intracellular calcium release pretreated for 15 mins followed by SERCA inhibitor CPA addition measured after 700 secs by PBX dye based FLIPR assay; assay type: cell-based; how it was run: as §3
[18] = Inhibition of […] in thapsigargin-stimulated human Jurkat T cells assessed as blockade of intracellular calcium flux by fluo-4-AM dye based FLIPR assay; assay type: cell-based
[19] = Inhibition of CRAC in human Jurkat T cells assessed as increase in TG-stimulated intracellular calcium depletion measured every 8 secs by Ca2+ dye based fluorescence assay; assay type: cell-based

Voltage-dependent N-type calcium channel subunit alpha-1B (Homo sapiens), sequence (Q00975 whole entry, looked up): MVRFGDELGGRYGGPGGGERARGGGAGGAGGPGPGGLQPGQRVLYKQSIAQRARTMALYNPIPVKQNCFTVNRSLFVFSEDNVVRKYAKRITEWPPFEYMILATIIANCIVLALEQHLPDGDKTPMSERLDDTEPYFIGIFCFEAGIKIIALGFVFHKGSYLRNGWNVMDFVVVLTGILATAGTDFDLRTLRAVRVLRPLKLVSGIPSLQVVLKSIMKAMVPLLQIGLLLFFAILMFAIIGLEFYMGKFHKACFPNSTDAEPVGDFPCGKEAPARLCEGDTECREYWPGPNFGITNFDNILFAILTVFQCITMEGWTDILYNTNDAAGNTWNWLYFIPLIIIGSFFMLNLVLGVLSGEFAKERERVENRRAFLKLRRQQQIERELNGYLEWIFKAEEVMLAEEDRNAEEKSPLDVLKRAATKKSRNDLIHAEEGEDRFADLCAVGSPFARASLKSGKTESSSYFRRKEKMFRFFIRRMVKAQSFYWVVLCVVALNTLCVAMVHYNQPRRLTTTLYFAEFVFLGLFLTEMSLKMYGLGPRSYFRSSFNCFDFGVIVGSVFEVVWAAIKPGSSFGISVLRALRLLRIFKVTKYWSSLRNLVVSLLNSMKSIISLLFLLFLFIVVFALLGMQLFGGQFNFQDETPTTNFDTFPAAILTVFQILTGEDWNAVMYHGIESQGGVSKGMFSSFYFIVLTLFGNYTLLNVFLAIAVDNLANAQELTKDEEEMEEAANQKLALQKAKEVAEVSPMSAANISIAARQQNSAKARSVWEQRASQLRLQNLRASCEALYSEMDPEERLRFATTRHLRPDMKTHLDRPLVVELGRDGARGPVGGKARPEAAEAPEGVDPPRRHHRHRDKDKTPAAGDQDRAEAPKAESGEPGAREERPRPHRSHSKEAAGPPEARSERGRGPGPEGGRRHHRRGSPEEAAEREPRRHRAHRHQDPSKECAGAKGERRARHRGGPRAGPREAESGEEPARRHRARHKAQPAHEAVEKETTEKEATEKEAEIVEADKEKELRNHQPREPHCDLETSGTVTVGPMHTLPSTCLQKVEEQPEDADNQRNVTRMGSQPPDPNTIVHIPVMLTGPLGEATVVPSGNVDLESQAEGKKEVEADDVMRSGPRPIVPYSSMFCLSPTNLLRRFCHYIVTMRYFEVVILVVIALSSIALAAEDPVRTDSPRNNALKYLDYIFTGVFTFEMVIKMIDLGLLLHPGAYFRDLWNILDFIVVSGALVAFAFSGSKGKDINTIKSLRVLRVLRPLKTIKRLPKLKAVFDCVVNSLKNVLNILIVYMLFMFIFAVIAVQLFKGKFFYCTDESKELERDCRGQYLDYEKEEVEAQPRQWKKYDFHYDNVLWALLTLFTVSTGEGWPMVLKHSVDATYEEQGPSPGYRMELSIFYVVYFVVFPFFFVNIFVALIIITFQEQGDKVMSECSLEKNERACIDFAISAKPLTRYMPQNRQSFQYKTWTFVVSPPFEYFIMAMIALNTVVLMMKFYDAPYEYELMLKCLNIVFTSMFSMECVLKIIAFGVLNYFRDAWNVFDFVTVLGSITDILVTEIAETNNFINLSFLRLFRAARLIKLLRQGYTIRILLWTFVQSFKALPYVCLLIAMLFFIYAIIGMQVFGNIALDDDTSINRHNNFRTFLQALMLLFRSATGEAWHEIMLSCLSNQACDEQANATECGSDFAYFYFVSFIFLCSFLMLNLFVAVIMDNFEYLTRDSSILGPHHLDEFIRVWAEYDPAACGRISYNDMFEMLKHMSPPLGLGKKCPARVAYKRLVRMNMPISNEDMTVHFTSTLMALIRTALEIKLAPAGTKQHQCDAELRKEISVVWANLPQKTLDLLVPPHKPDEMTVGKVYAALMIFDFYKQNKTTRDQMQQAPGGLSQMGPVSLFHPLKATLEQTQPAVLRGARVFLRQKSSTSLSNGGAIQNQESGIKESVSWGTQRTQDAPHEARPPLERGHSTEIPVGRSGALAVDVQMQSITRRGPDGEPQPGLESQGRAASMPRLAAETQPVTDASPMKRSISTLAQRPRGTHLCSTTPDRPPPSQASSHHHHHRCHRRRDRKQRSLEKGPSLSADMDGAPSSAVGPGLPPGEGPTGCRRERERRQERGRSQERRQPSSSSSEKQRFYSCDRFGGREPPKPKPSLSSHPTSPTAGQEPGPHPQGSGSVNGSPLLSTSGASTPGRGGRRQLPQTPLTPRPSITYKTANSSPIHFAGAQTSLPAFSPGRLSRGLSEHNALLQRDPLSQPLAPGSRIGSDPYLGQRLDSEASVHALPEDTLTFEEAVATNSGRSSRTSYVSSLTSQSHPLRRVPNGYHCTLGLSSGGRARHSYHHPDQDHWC
hERG (KCNH2), sequence (Q12809 whole entry): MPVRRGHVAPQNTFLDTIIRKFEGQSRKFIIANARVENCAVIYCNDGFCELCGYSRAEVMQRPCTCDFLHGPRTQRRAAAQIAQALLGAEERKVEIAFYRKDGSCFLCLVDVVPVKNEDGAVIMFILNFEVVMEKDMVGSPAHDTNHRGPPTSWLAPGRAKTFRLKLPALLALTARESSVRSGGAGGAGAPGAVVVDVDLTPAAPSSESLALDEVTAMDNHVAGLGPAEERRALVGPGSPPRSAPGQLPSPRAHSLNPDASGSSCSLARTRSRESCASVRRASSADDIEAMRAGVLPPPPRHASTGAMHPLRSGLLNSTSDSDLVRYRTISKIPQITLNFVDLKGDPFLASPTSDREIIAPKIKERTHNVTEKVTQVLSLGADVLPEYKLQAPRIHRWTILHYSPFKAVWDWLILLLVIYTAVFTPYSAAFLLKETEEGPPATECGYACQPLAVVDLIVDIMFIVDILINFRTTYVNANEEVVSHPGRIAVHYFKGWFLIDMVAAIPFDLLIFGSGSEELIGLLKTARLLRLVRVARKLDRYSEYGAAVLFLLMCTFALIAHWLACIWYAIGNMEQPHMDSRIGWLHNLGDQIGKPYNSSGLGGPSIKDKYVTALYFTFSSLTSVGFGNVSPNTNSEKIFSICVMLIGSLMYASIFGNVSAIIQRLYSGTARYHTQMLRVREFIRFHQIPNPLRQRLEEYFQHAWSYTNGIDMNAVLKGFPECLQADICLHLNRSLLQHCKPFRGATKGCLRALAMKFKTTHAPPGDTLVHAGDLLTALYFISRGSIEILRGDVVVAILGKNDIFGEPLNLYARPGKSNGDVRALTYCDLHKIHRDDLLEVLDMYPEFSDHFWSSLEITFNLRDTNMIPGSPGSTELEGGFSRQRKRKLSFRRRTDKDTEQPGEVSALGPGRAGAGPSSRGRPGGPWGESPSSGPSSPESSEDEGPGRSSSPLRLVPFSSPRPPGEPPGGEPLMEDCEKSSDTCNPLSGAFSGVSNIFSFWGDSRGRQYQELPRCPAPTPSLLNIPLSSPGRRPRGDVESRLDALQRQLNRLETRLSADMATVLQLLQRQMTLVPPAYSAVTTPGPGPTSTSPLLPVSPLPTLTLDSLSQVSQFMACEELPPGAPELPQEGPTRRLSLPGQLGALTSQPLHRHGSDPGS
Transient receptor potential cation channel subfamily V member 1 (Rattus norvegicus), sequence (O35433 whole entry): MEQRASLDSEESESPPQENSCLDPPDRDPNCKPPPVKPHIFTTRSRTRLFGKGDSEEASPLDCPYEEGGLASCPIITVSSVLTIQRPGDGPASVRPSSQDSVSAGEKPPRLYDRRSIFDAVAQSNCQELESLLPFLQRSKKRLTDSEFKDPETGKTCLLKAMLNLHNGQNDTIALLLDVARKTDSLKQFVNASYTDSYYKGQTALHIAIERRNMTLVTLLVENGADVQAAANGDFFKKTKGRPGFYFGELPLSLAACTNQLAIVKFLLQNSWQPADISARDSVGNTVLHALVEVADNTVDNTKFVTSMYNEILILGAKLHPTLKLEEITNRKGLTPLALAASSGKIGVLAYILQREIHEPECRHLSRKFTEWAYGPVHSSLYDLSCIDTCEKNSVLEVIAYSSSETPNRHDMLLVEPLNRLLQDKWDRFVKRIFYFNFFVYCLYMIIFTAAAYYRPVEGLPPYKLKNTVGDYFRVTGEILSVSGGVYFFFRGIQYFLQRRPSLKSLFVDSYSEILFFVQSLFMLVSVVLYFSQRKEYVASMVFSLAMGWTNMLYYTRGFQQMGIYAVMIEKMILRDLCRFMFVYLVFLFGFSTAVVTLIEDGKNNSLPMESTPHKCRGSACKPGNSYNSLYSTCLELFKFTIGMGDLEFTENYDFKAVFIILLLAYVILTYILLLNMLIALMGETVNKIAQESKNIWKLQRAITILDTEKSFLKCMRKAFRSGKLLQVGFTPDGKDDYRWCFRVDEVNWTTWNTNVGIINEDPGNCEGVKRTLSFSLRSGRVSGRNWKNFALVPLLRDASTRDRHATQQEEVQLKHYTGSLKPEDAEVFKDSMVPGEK

SMILES: CC1=C(c2cnc(NC(=O)c3c(F)cccc3F)cn2)CN(c2ncc(C)s2)CC1
IC50 [15]: 400 nM

SMILES: Cc1nnsc1C(=O)Nc1ccc(-n2nc(C(F)(F)F)cc2C(F)(F)F)cc1
IC50 [19]: 10 nM

Second part, led by results:

inhibition [1]: 11% | inhibition [2]: inactive | logP [3]: 4.4 | inhibition [4]: 37% | Stability [6]: 93.2% | solubility [7]: 16.8 µg/mL (≈ 44.4 µM) | inhibition [8]: inactive | inhibition [9]: inactive | inhibition [12]: inactive | half-life [13]: 8.2 min | half-life [14]: 3.3 min
SMILES: COc1cccc(C2(O)CC(C(F)(F)F)=NN2C(=O)Cc2ccccc2)c1 (centres undefined)
inhibition at 10 µM [5]: 9.1% | inhibition (INH) [10]: Not Active | inhibition [11]: inactive

IC50 [16]: 49000 nM | IC50 [17]: 80000 nM
SMILES: O=C(Cc1ccccc1)N1N=C(C(F)(F)F)CC1(O)c1ccccc1C(F)(F)F (centres undefined)

IC50 [18]: 1400 nM
SMILES: COc1ccc(OC)c(-c2ccc(NC(=O)c3ccncc3F)cc2)c1
